Assay results: ChEMBL document CHEMBL1153783, “Synthesis and vasodilatory activity of some amide derivatives of 6-(4-carboxymethyloxyphenyl)-4,5-dihydro-3(2H)-pyridazinone” (Eur J Med Chem, 2009)

Experiments:
Aorta [1] = test: Vasodilatory activity in Wistar rat thoracic aortic ring assessed as inhibition of phenylephrine-induced contraction at 10 uM treated after phenylephrine challenge; assay type: functional
Summary of the method: (§1)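 Thoracic aortic rings were taken from Wistar rats of either sex (300–400 g) and held in PSS at 37 °C under O2/CO2 (95:5), equilibrated ≥90 min. Rings were precontracted with 10^-6 M phenylephrine, then given cumulative additions of 10^-8 to 10^-5 M at 30 min intervals, one compound per ring. Relaxation was read as % of initial contraction. A sigmoidal fit gave pD2 and Emax, reported as mean ± SEM of 4 or 8 experiments.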

Aorta [2] = test: Vasodilatory activity in Wistar rat thoracic aortic ring assessed as inhibition of phenylephrine-induced contraction treated after phenylephrine challenge; assay type: functional, tissue-based; settings: for IC50: Rattus norvegicus, Wistar, Aorta; summary of the method: as §1
Aorta [3] = test: Ratio of SK&F-93741 IC50 to compound IC50 for inhibition of phenylephrine-induced contraction in Wistar rat thoracic aortic ring; assay type: functional
Aorta [4] = test: Ratio of hydralazine IC50 to compound IC50 for inhibition of phenylephrine-induced contraction in Wistar rat thoracic aortic ring; assay type: functional

IC50 (Aorta [2]) [nM] | SMILES | Emax at 10 µM (Aorta [1]) [%] | pD2 (Aorta [2]) | Ratio IC50 (Aorta [3]) | Ratio IC50 (Aorta [4])
 | CC1CC(=O)NN=C1c1ccc(OCC(=O)n2ccnc2)cc1 (stereo not drawn) | 32 |  |  | 
 | CC(=O)Nc1ccc(C2=NNC(=O)CC2C)cc1 (stereo not drawn) | 61.1 | 7 |  | 
910 | O=C1CCC(c2ccc(OCC(=O)N3CCCCC3)cc2)=NN1 | 61.6 | 5.9 |  | 
 | O=C1CCC(c2ccc(OCC(=O)n3ccnc3)cc2)=NN1 | 3.7 |  |  | 
 | CC1CC(=O)NN=C1c1ccc(OCC(=O)N2CCCCC2)cc1 (stereo not drawn) | 29.8 |  |  | 
51 | O=C(COc1ccc(C2=NN(c3ccc(F)cc3)C(=O)CC2)cc1)N1CCCC1 | 61.8 | 7.2 | 1.7 | 4.5
 | CN1CCN(C(=O)COc2ccc(C3=NNC(=O)CC3)cc2)CC1 | 23.9 |  |  | 
1020 | O=C1CCC(c2ccc(OCC(=O)N3CCCC3)cc2)=NN1 | 52.2 | 5.9 |  | 
 | O=C1CCC(c2ccc(OCC(=O)N3CCOCC3)cc2)=NN1 | 41.8 |  |  | 
 | CC1CC(=O)NN=C1c1ccc(OCC(=O)N2CCCC2)cc1 (stereo not drawn) | 21.7 |  |  | 
 | NNc1nncc2ccccc12 [HYDRALAZINE] | 55 | 6.6 |  | 
 | O=C(COc1ccc(C2=NN(c3ccccc3)C(=O)CC2)cc1)N1CCCCC1 | 16.2 |  |  | 
 | CC1CC(=O)NN=C1c1ccc(OCC(=O)N2CCOCC2)cc1 (stereo not drawn) | 17.6 |  |  | 
